Only some compounds are listed: those with a hit (about 2.2% of all), similar ones and a draw of the others.
DNMT1 block = DNMT1 (human) enzyme inhibition | 360,000 compounds, 0.83% hits | AID 588458 | inhibition (reported as % activation of signal), % at 10 µM | DNMT1 molecular beacon, Hinp1I cleavage, fluorescence; in the data active = inhibition above about 50%
STEP inh = inhibitors of human striatal-enriched phosphatase STEP; recombinant STEP, OMFP fluorogenic substrate, fluorescence; inhibition, % at 20 µM; 360,000 compounds, 0.25% hits; AID 588621;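 active = inhibition at 20 µM, scaled per plate between control wells, above about 37%, limit read from the data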;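 note: 0% = DMSO with enzyme and substrate and 100% = substrate only without enzyme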
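medium = Bis-Tris buffer pH 6.0, 2.5 mM DTT, 0.005% Tween 20 | test system = STEP (striatal-enriched tyrosine phosphatase) enzyme, cell-free | measure = normalized % inhibition | compound dosing = 20 µM, 1% DMSO | also added = 25 µM OMFP | schedule = reaction 20 min, ambient temperature | measured by = fluorescence read at 480 nm ex / 540 nm em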
SUMO1-SIM PPI = alters human SUMO1 binding to SIM partners; P63165; 360,000 compounds, 0.33% hits; inhibition, % at 20 µM; SUMO1 binding to a labelled peptide, TR-FRET, 1 h; in the data active = inhibition above about 37%
Target sequence (P63165 whole entry, looked up): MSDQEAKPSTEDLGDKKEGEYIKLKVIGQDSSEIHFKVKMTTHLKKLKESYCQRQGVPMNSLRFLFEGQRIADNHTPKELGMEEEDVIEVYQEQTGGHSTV
Scp-1 inhibitor = inhibitors of human Scp-1 phosphatase; Q9GZU7; Recombinant Scp1, phosphopeptide, malachite green phosphate absorbance; inhibition, % at 20 µM; 340,000 compounds, 0.88% hits; AID 493091;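 active = inhibition above about 50% at 20 µM, limit read from the data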;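 note: plate controls were DMSO wells with enzyme for no effect and wells lacking enzyme for full effect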
Target sequence (Q9GZU7 76-261 limits assumed): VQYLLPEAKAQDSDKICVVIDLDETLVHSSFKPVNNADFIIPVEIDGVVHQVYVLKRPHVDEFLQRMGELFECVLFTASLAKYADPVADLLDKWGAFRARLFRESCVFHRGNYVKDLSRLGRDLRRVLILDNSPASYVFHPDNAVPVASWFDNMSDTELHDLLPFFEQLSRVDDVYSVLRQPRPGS
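Assay system: SCP-1 catalytic fragment, aa 76-261 | Buffer or medium: Tris acetate buffer pH 5.5 with MgCl2 and Tween-20 | Compound: One concentration, 20 µM, with 1.0% DMSO | Also added: Phospho 17-mer peptide substrate | Signal: Absorbance at 630 nm | Incubation: 45 min enzyme reaction at room temperature | Measure: % inhibition of SCP-1 phosphate liberation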
LMPTP block = blocks human LMPTP phosphatase; inhibition, % at 20 µM; 360,000 compounds, 0.22% hits; recombinant LMPTP-A, OMFP fluorogenic substrate, fluorescence intensity;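 active = compounds that cut the enzyme signal by at least half of the control window in the single-dose screen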;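 note: plate controls were DMSO wells with enzyme plus substrate for no effect and substrate without enzyme for full effect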
Target sequence (P24666 whole entry, looked up): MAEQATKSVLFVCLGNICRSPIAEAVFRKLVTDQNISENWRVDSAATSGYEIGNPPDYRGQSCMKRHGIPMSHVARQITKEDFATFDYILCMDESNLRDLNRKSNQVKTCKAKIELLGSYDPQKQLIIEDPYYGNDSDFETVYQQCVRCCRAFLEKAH
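Test system – LMPTP-A phosphatase enzyme · Quantity – 0.625 nM LMPTP-A final · Reagent – OMFP substrate, 400 µM final · Dosing – one test concentration per compound, 20 µM, with 3% DMSO overall · Timing – 50 min enzyme reaction at room temperature, protected from light · Detection – fluorescence intensity · Controls – substrate-only low control, DMSO enzyme-plus-substrate high control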
GRK2 aptamer HTS = blocks RNA aptamer binding to human GRK2. bead flow cytometry, FAM-aptamer displacement from GRK2. inhibition of aptamer binding, % at 10 µM. 330,000 compounds, 0.59% hits;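 active = inhibition of aptamer binding above 40%, roughly 3 SD of noise, on plates passing a quality check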;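 note: median bead fluorescence of bound FAM aptamer so fluorescent compounds give negative values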
Starred values were filed as active, the others as inactive; / = no result given; + = active, no number.

SMILES	DNMT1 block	STEP inh	SUMO1-SIM PPI	Scp-1 inhibitor	LMPTP block	GRK2 aptamer HTS
COc1cc(/C(C)=N/NC(=O)c2cccc(S(=O)(=O)N3CCCC3)c2)cc(OC)c1OC	1	1	2	9	0	50*
CCc1nc2ccc(C(=O)NCCCN3CCCC3=O)cn2c1N(CC)CCOC	0	-5	10	/	0	/
CC1CN(C2CCCCC2)C(=O)NC1=O (stereo unspecified)	-2	-2	-4	-10	-2	/
COc1cccc(CNC(=O)[C@@H]2CCCN2C(=O)[C@H]2CCCCN2C(=O)c2cccc(OC)c2)c1	/	/	2	/	-2	/
COCC(=O)N(C)C[C@@H]1Oc2cc(-c3ccc(F)cc3)ccc2S(=O)(=O)N([C@H](C)CO)C[C@H]1C	1	-3	-1	/	-1	/
C/C(Cn1nnc2ccccc21)=N/OC(=O)c1c(F)cccc1F	-1	-1	2	0	0	0
C[C@H](CO)N1C[C@H](C)[C@@H](CN(C)Cc2ccccn2)Oc2ncc(-c3ccccc3)cc2C1=O	5	3	2	/	-2	/
COc1ccc(-c2cc(=O)c3c(C)cc(O)cc3o2)cc1	8	3	45*	47	18	/
O=C(Nc1c(-c2ccc3c(c2)OCO3)[nH][nH]c1=O)c1cnccn1	-17	-2	2	/	-1	/
CCOc1ccc(-c2noc(-c3csc([C@@H]4O[C@H](CO)[C@H](O)[C@H](O)[C@H]4O)n3)n2)cc1	8	-1	-1	/	2	/
Clc1ccccc1Nc1nc(-c2ccncc2)nc2ccccc12	3	0	-4	-4	1	1
CC(=O)Nc1ccc(OC(=O)c2c(-c3ccccc3Cl)noc2C)cc1	-4	-1	37*	-7	-1	0
CCOc1cccc(=O)c2c(C)n(CC(=O)c3ccccc3)c(C)c12	37	2	4	2	9	1
Cn1c(SCC(=O)N/N=C/C=C\c2ccccc2[N+](=O)[O-])nc2ccccc21	-1	1	-15	2	-1	1
NC1=NC(=O)/C(=C/c2ccc(-c3ccc(S(N)(=O)=O)cc3)o2)S1	9	-2	88*	6	4	0
N#CC(C#N)=C1C=C2C=C(N3CCCCCC3)CCC2CC1 (stereo unspecified)	+	-500	-10	5	7	/
O=C(N/N=C/c1ccc([N+](=O)[O-])o1)c1cn(-c2ccccc2)nc1-c1ccc(Cl)cc1	50*	2	8	-3	0	0
CN1CCC[C@H]1CCNc1ccc2c(=O)c3ccccc3n(C)c2c1	40	9	82*	0	46	/
CSc1nc2ccc3nc(NC(=O)c4cccs4)sc3c2s1	15	3	44*	3	16	4
COc1cccc(OC)c1-c1nn2c(-c3cc(-c4ccccc4)n[nH]3)nnc2s1	17	4	-2	90*	56*	24
CCn1c(SCC(=O)c2ccc(C)cc2)nnc1-c1ccoc1C	0	-1	0	-3	0	0
Cc1ccc(-n2sc3ccccc3c2=O)cc1	5	-3	2	64*	0	0
CC1(C)CN(Cc2ccccc2)C(=O)[C@H]1CC(=O)Nc1ccc(Br)cc1	-3	-2	-1	/	0	/
COc1ccc(/C=C/C(=O)NC(=S)NNC(=O)c2cnccn2)cc1	1	2	-14	-11	-1	1
Cc1cc(C)c(S(=O)(=O)c2ccccc2)c(OC(=O)c2c(Cl)cc(Cl)cc2Cl)n1	-7	2	42*	-12	3	1
Cc1cn([C@H]2C[C@H](O)[C@@H](/C=C/C(=O)NCc3ccc4c(c3)OCO4)O2)c(=O)[nH]c1=O	0	-1	4	/	-2	/
O=C(NCCCN1CCCC1=O)C1CCN(S(=O)(=O)c2ccc(Cl)cc2)CC1	7	-2	38*	-10	-10	2
